Measurements from different studies.
Each line is one published result; the experiments were not run side by side.
Target: Dual specificity tyrosine-phosphorylation-regulated kinase 1B (DYRK1B, Homo sapiens, UniProt Q9Y463)
Technique: competition with immobilised ligand

`O=C(NCC1CCOCC1)c1n[nH]cc1NC(=O)c1c(F)cccc1F` has a remaining binding of 10% (binding; 1 µM).
`N#Cc1ccccc1CSc1nnc2c(n1)[nH]c1ccccc12` has a remaining binding of 74% (binding; 10 µM).
With `CC(C)(C)c1ccc(-c2nc(CBr)nn2-c2cccc(O)c2)cc1` the remaining binding was 78% (cell-free assay; 10 µM).
`COc1cnc(Nc2cccc(S(N)(=O)=O)c2)nc1N1CCN(c2ccccc2)CC1` has a remaining binding of 100% (binding; 1 µM).
For `Nc1ncc2c(n1)-c1c([nH]c3ccc(C#CC4CC4)cc13)CCCC2`, the remaining binding was 77% (binding; 1 µM).
With `COc1ccc2c(c1)O[C@@H](c1ccc(OC)c(OC)c1)C[C@H]2NC(=O)C1(c2ccc3c(c2)OC(F)(F)O3)CC1` the remaining binding was 100% (cell-free assay; 1 µM).
For `c1cncc(-c2cccc(Nc3nccc(NC4CCCCC4)n3)c2)c1`, the remaining binding was 38% (binding; 10 µM).
With `CN(C)c1ncnc(-c2ccc3nc(Nc4cc(CN5CCN(C(=O)CC(F)(F)F)CC5)ccn4)[nH]c3c2)c1Cl` the remaining binding was 100% (cell-free assay; 1 µM).
With `CCN1CCN(Cc2ccc(C(=O)Nc3ccc(C)c(Oc4ccc5c(c4)CC(=O)N5)c3)cc2C(F)(F)F)CC1` the remaining binding was 95% (binding; 1 µM).
The remaining binding of `O=C(NCCCN1CCOCC1)c1ccc(Nc2ncc(Cl)c(-c3ccc(Cl)s3)n2)cc1` is reported as 13% (binding; 1 µM).
For `Nc1c(C(=O)NCc2ccc(C(=O)NCCCC3CCCCC3)cc2)cnn1-c1ccccc1`, the remaining binding was 100% (cell-free assay; 0.1 µM).
With `O=C(c1ccc(Nc2nccc(-c3cc4ccccc4s3)n2)cc1)N1CCC(N2CCCC2)CC1` the remaining binding was 99% (binding; 1 µM).
`Cc1c[nH]c2nccc(Oc3c(F)cc(Nc4cc(Cl)nc(N)n4)cc3F)c12` gave a remaining binding of 100% (cell-free assay; 0.1 µM).
`O=C(c1ccc(Nc2ncc(Cl)c(-c3cc4ccccc4s3)n2)cc1)N1CCC(N2CCCC2)CC1` gave a remaining binding of 18% (binding; 1 µM).
`CCC(=O)N[C@@H]1CC[C@H](C(=O)N(C)c2ccc(-c3nc4ccccc4o3)cc2)C1` has a remaining binding of 36% (cell-free assay; 1 µM).
